Experiments:
[1] = Growth inhibition of human A549 cells after 48 hrs by SRB assay; assay type: functional; conditions: A549, 48 h
[2] = Cytotoxicity against human NCI-H460 cells assessed as decrease in cell viability after 72 hrs by MTT assay; assay type: functional, cell-based; conditions: NCI-H460, 72 h
Method in brief: (§1)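 Cells kept in RPMI 1640 with 10% FBS at 37 °C, 5% CO2, passaged every 2-3 days; seeded at 5,000-7,000 cells/well and left 24 h. Compounds dissolved in 1% DMSO, diluted in fresh medium to 1, 4, 16 and 32 µM, added in sextuplicate; 72 h exposure. MTT added for 3-4 h, medium removed, DMSO added for 15 min at 37 °C, OD read at 540 nm.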

[3] = Cytotoxicity against human NCI-H1975 cells assessed as decrease in cell viability after 72 hrs by MTT assay; assay type: functional, cell-based; conditions: NCI-H1975, 72 h; method in brief: as §1
[4] = Cytotoxicity against human HCC827 cells assessed as decrease in cell viability after 72 hrs by MTT assay; assay type: functional, cell-based; conditions: HCC827, 72 h; method in brief: as §1
[5] = Cytotoxicity against human A549 cells assessed as decrease in cell viability after 72 hrs by MTT assay; assay type: functional, cell-based; conditions: A549, 72 h; method in brief: as §1
[6] = Cytotoxicity against human NCI-H226 cells assessed as cell growth at 10 uM after 48 hrs by SRB assay relative to control; assay type: functional; conditions: NCI-H226, 48 h, read-out: Activity
[7] = Cytotoxicity against human HOP92 cells assessed as cell growth at 10 uM after 48 hrs by SRB assay relative to control; assay type: functional; conditions: HOP-92, 48 h, read-out: Activity
[8] = Cytotoxicity against human A549 cells assessed as cell growth at 10 uM after 48 hrs by SRB assay relative to control; assay type: functional; conditions: A549, 48 h, read-out: Activity
[9] = Cytotoxicity against human EKVX cells assessed as cell growth at 10 uM after 48 hrs by SRB assay relative to control; assay type: functional; conditions: read-out: Activity
[10] = Cytotoxicity against human HOP62 cells assessed as cell growth at 10 uM after 48 hrs by SRB assay relative to control; assay type: functional; conditions: HOP-62, 48 h, read-out: Activity
[11] = Cytotoxicity against human NCI-H23 cells assessed as cell growth at 10 uM after 48 hrs by SRB assay relative to control; assay type: functional; conditions: NCI-H23, 48 h, read-out: Activity
[12] = Cytotoxicity against human NCI-H322M cells assessed as cell growth at 10 uM after 48 hrs by SRB assay relative to control; assay type: functional; conditions: read-out: Activity
[13] = Cytotoxicity against human NCI-H460 cells assessed as cell growth at 10 uM after 48 hrs by SRB assay relative to control; assay type: functional; conditions: NCI-H460, 48 h, read-out: Activity
[14] = Cytotoxicity against human NCI-H522 cells assessed as cell growth at 10 uM after 48 hrs by SRB assay relative to control; assay type: functional; conditions: NCI-H522, 48 h, read-out: Activity
[15] = Growth inhibition of human EKVX cells after 48 hrs by SRB assay; assay type: functional
[16] = Growth inhibition of human HOP62 cells after 48 hrs by SRB assay; assay type: functional; conditions: HOP-62, 48 h
[17] = Growth inhibition of human HOP92 cells after 48 hrs by SRB assay; assay type: functional; conditions: HOP-92, 48 h
[18] = Growth inhibition of human NCI-H226 cells after 48 hrs by SRB assay; assay type: functional; conditions: NCI-H226, 48 h
[19] = Growth inhibition of human NCI-H23 cells after 48 hrs by SRB assay; assay type: functional; conditions: NCI-H23, 48 h
[20] = Growth inhibition of human NCI-H322M cells after 48 hrs by SRB assay; assay type: functional
[21] = Growth inhibition of human NCI-H460 cells after 48 hrs by SRB assay; assay type: functional; conditions: NCI-H460, 48 h
[22] = Growth inhibition of human NCI-H522 cells after 48 hrs by SRB assay; assay type: functional; conditions: NCI-H522, 48 h
[23] = tested on: Mus musculus; assay: Toxicity in C57BL/6 mouse assessed as weight loss at 20 mg/kg, ip measured on day 2; assay type: organism-based; conditions: in vivo
Method in brief: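 Male C57BL/6 mice, 8 weeks old, 3 per cage, 12 h light/dark, food and water ad libitum, acclimated 5 days. Single IP dose on day 0 of 100 µL of 4 mg/mL in 20% 2-HPβCD in sterile PBS (~20 mg/kg assuming 20 g mice). Vehicle controls got 100 µL 20% 2-HPβCD/PBS IP on days 0, 7, 14, 21, 25. Weighed and monitored daily.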

[24] = tested on: Mus musculus; assay: Toxicity in C57BL/6 mouse assessed as increase in body mass at 20 mg/kg, ip measured after 16 days; assay type: organism-based; conditions: in vivo, 384 h
Method in brief: (§2)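 Male C57BL/6 mice, eight weeks old, housed three per cage on a 12 h light/dark cycle with food and water ad libitum, acclimated 5 days. Single IP injection on day 0 of 100 µL of a 4 mg/mL solution (0.4 mg, ~20 mg/kg assuming 20 g mice) in 20% 2-HPβCD sterile PBS. Vehicle controls were injected on days 0, 7, 14, 21 and 25. Mice were monitored and weighed daily.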

[25] = Toxicity in C57BL/6 mouse assessed as mouse survival rate at 20 mg/kg, ip measured after 16 days; assay type: organism-based; conditions: in vivo; method in brief: as §2
[26] = Aqueous solubility of the compound; assay type: physicochemical
[27] = read-out: LC50 (the source's name)

**Q.** Which results are given for `COCCOCCOCc1n(Cc2ccc3ccccc3n2)c2ccccc2[n+]1Cc1ccc2ccccc2c1.[Br-]`?
**A.** GI50 [1]: 748 nM; LC50 [1]: 37100 nM; TGI [1]: 10600 nM; IC50 [2]: 3000 nM; IC50 [3]: < 1000 nM; IC50 [4]: 6000 nM; IC50 [5]: 3000 nM; growth at 10 µM [6]: 28.1%; growth at 10 µM [7]: -18.2%; growth at 10 µM [8]: 22.5%; growth at 10 µM [9]: 31%; growth at 10 µM [10]: 11.7%; growth at 10 µM [11]: 1.03%; growth at 10 µM [12]: 26.8%; growth at 10 µM [13]: 7.94%; growth at 10 µM [14]: 0.79%; GI50 [15]: 1270 nM; LC50 [15]: 50900 nM; TGI [15]: 10800 nM; GI50 [16]: 468 nM; TGI [16]: 2520 nM; CC50 [16, 27]: 9530 nM; GI50 [17]: 207 nM; LC50 [17]: 5220 nM; TGI [17]: 718 nM; GI50 [18]: 874 nM; LC50 [18]: 45200 nM; TGI [18]: 4830 nM; GI50 [19]: 386 nM; LC50 [19]: 53500 nM; TGI [19]: 10300 nM; GI50 [20]: 1080 nM; TGI [20]: 7090 nM; CC50 [20, 27]: 28600 nM; GI50 [21]: 424 nM; LC50 [21]: 5700 nM; TGI [21]: 1560 nM; GI50 [22]: 248 nM; TGI [22]: 936 nM; CC50 [22, 27]: 4590 nM; Activity [23]: Toxic; Activity [24]: 6%; survival at 384 h [25]: 33%; solubility [26]: 1900 µg/mL
